Experimental data: ChEMBL document CHEMBL1152787, “Search for MDR modulators: design, syntheses and evaluations of N-substituted acridones for interactions with p-glycoprotein and Mg2+” (Bioorg Med Chem, 2009)

Assays:
[1] = Lipophilicity, log P of the compound; type: physicochemical; details: octanol/water
[2] = target: T1, ATP-dependent translocase ABCB1 (Homo sapiens, UniProt P08183); assay: Inhibition of P-gp ATPase activity in […] DC-3F/ADX cells assessed as increase in basal activity measured by NADH level at 0.5 uM by spectrophotometric method; type: cell-based; design: scale not given: the % may be the effect or the level left; details: Chinese hamster
Summary of the method: (§1)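 P-gp basal MgATP hydrolysis in vesicle suspension, monitored continuously by spectrophotometry. ADP formation is coupled through phosphoenolpyruvate→pyruvate→lactate with NADH→NAD+ conversion, read as NADH absorbance at 340 nm in a 96-well plate. Compound stocks of 0.5, 5 and 50 µM give final well concentrations of 0.05, 0.5 and 5 µM. Run in triplicate.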

[3] = target: T1, ATP-dependent translocase ABCB1; assay: Inhibition of P-gp ATPase activity in […] DC-3F/ADX cells assessed as increase in basal activity measured by NADH level at 0.05 uM by spectrophotometric method; type: cell-based; design: scale not given: the % may be the effect or the level left; details: Chinese hamster; summary of the method: as §1
[4] = target: T1, ATP-dependent translocase ABCB1; assay: Inhibition of P-gp ATPase activity in […] DC-3F/ADX cells assessed as increase in basal activity measured by NADH level at 5 uM by spectrophotometric method; type: cell-based; design: scale not given: the % may be the effect or the level left; details: Chinese hamster; summary of the method: as §1

T1 sequence (P08183 whole entry): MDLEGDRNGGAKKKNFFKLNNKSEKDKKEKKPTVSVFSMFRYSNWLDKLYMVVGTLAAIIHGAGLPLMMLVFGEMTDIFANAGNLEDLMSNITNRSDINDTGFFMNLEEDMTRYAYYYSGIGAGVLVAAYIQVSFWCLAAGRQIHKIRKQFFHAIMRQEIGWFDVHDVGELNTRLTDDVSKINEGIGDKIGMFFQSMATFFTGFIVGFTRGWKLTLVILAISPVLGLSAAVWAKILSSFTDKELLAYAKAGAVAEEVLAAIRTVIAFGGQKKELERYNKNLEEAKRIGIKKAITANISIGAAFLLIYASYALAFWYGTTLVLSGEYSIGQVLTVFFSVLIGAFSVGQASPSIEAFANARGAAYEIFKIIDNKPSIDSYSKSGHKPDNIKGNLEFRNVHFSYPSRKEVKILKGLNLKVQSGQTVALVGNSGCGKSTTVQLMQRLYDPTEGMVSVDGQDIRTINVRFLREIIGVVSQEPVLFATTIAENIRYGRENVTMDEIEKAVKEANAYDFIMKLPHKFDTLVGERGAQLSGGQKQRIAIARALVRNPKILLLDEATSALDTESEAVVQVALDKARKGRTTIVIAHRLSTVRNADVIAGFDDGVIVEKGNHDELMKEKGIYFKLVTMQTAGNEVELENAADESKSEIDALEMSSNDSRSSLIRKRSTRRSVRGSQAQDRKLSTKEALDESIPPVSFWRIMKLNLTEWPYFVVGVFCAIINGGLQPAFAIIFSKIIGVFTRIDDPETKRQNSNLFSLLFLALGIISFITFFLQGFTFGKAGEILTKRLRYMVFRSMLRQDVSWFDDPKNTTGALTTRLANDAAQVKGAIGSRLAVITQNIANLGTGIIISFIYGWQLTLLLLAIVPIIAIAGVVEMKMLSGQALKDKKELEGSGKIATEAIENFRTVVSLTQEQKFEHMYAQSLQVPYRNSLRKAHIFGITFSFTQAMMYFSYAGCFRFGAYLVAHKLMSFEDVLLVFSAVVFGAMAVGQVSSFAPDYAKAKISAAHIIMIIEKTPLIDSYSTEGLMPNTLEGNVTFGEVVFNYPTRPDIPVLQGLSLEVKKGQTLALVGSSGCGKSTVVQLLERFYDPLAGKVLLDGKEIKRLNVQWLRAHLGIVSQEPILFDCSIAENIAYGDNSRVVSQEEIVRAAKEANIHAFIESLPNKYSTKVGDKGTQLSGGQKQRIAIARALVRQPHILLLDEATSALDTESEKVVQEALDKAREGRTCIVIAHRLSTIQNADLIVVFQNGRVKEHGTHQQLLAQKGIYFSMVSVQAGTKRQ

| logP [1] | Activity [2] [%] | Activity [3] [%] | Activity [4] [%] | SMILES |
| --- | --- | --- | --- | --- |
| 1.73 | 34 | 31 | 38 | O=c1c2ccccc2n(CC(O)CN2CCCC2)c2ccccc12 (configuration not stated) |
| 2.14 | 40 | 33 | 44 | O=c1c2ccccc2n(CC(O)CN2CCCCC2)c2ccccc12 (configuration not stated) |
| 2.56 | 32 | 25 | 31 | O=c1c2ccccc2n(CC(O)CN2CCC(N3CCCCC3)CC2)c2ccccc12 (configuration not stated) |
| 1.98 | 32 | 29 | 36 | CCN(CC)CC(O)Cn1c2ccccc2c(=O)c2ccccc21 (configuration not stated) |
| 2.58 | 21 | 18 | 28 | CC(C)N(CC(O)Cn1c2ccccc2c(=O)c2ccccc21)C(C)C (configuration not stated) |
| 1.08 | 27 | 24 | 30 | O=c1c2ccccc2n(CC(O)CN2CCOCC2)c2ccccc12 (configuration not stated) |
|  | 31 |  | 40 | CCCNCC(O)COc1ccccc1C(=O)CCc1ccccc1 (configuration not stated) [PROPAFENONE] |
|  | 30 |  | 33 | COc1ccc(CCN(C)CCCC(C#N)(c2ccc(OC)c(OC)c2)C(C)C)cc1OC (configuration not stated) [VERAPAMIL] |
|  | 31 |  | 35 | CC[C@]1(O)C[C@@H]2CN(CCc3c([nH]c4ccccc34)[C@@](C(=O)OC)(c3cc4c(cc3OC)N(C)[C@H]3[C@@](O)(C(=O)OC)[C@H](OC(C)=O)[C@]5(CC)C=CCN6CC[C@]43[C@@H]65)C2)C1 [VINBLASTINE] |

| SMILES | logP [1] | Activity [2] [%] | Activity [3] [%] | Activity [4] [%] |
| --- | --- | --- | --- | --- |
| CC(=O)[C@H]1CC[C@H]2[C@@H]3CCC4=CC(=O)CC[C@]4(C)[C@H]3CC[C@]12C [PROGESTERONE] |  | 30 |  | 34 |
